Assay results as given in ChEMBL document CHEMBL1139504, “Discovery of the first potent, selective 5-hydroxytryptamine1D receptor antagonist” (J Med Chem, 2005).

What was measured:
[1] = biological target: T1, 5-hydroxytryptamine receptor 1D (Homo sapiens, UniProt P28221); test: Displacement of [3H]5-HT from human 5-hydroxytryptamine 1D receptor expressed in CHO cells; format: cell-based
How it was run: (§1)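 Radioligand displacement binding on membranes of cloned human receptors. Each determination lies within 0.3 log units of the mean.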

[2] = biological target: T2, 5-hydroxytryptamine receptor 1A (Homo sapiens, UniProt P08908); test: Displacement of [3H]WAY-100635 from human 5-hydroxytryptamine 1A receptor expressed in CHO cells; format: cell-based; how it was run: as §1
T2 sequence (P08908 whole entry): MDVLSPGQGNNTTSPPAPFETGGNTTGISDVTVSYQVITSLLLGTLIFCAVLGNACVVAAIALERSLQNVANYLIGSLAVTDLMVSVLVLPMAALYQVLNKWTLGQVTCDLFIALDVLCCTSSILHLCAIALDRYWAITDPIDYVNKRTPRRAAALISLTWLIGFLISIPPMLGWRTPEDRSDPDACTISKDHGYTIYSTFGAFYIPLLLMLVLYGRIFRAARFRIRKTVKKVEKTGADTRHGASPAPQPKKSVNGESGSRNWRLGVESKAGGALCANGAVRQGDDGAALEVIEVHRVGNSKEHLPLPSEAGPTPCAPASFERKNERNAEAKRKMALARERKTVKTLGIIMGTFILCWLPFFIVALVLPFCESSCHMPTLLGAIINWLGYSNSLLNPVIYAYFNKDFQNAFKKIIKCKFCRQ

[3] = biological target: Serotonin 1 receptors; 5-HT1B & 5-HT1D (Homo sapiens) (UniProt P28222+P28221); test: Selectivity for human 5-hydroxytryptamine 1D receptor over 5-hydroxytryptamine 1B receptor; format: protein assay
[4] = biological target: T3, 5-hydroxytryptamine receptor 1B (Homo sapiens, UniProt P28222); test: Displacement of [3H]5-HT from human 5-hydroxytryptamine 1B receptor expressed in CHO cells; format: cell-based; how it was run: as §1
[5] = biological target: Sodium-dependent serotonin transporter (Rattus norvegicus, UniProt P31652); test: Inhibition of [3H]5-HT binding to serotonin transporter in rat cortical synaptosomes; format: subcellular, Brain
How it was run: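 Radioligand binding to serotonin transporter in rat cortical synaptosomes. Each determination lies within 0.3 log units of the mean.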

[6] = biological target: T1, 5-hydroxytryptamine receptor 1D; test: Intrinsic activity for human 5-hydroxytryptamine 1D receptor in [35S]GTP-gamma-S, assay; format: functional
How it was run: (§2)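 [35S]GTPγS binding in recombinant cells with high receptor density expressing the human receptor. Ten-point half-log serial dilution gives the concentration–response. Intrinsic activity is expressed relative to the maximal response of the endogenous agonist 5-HT.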

[7] = biological target: T3, 5-hydroxytryptamine receptor 1B; test: Intrinsic activity for human 5-hydroxytryptamine 1B receptor in [35S]GTP-gamma-S, assay; format: functional; how it was run: as §2
[8] = biological target: 5-hydroxytryptamine receptor 6 (Homo sapiens, UniProt P50406); test: Binding affinity for human 5-hydroxytryptamine 6 receptor
D(4) dopamine receptor = biological target: T4, D(4) dopamine receptor (Homo sapiens, UniProt P21917); test: Binding affinity for human dopamine receptor D4
T4 sequence (P21917 whole entry): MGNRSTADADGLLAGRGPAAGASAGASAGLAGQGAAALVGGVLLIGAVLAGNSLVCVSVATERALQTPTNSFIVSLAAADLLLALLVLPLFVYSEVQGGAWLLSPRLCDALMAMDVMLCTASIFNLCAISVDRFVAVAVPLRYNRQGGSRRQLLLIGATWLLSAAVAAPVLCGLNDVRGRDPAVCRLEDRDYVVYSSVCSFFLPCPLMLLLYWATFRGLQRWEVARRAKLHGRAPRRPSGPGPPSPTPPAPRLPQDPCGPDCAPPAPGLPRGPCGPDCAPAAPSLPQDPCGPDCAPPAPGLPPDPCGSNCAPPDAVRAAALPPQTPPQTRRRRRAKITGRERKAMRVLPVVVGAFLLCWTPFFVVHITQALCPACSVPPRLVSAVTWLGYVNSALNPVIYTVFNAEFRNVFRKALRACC

[9] = biological target: 5-hydroxytryptamine receptor 5A (Homo sapiens, UniProt P47898); test: Binding affinity for human 5-hydroxytryptamine 5A receptor
How it was run: (§3)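 Radioligand displacement binding on cloned human receptors. Each determination lies within 0.3 log units of the mean.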

[10] = biological target: Beta-2 adrenergic receptor (Homo sapiens, UniProt P07550); test: Binding affinity for human beta-2 adrenergic receptor
[11] = biological target: T5, 5-hydroxytryptamine receptor 1A (Homo sapiens) (UniProt P08908); test: Intrinsic activity for human 5-hydroxytryptamine 1A receptor in [35S]GTP-gamma-S, assay; […]; format: functional; how it was run: as §2
T5 sequence (whole entry): T2 sequence (P08908 whole entry)

[12] = biological target: T6, 5-hydroxytryptamine receptor 2C (Homo sapiens, UniProt P28335); test: Binding affinity for human 5-hydroxytryptamine 2C receptor; how it was run: as §3
T6 sequence (P28335 whole entry): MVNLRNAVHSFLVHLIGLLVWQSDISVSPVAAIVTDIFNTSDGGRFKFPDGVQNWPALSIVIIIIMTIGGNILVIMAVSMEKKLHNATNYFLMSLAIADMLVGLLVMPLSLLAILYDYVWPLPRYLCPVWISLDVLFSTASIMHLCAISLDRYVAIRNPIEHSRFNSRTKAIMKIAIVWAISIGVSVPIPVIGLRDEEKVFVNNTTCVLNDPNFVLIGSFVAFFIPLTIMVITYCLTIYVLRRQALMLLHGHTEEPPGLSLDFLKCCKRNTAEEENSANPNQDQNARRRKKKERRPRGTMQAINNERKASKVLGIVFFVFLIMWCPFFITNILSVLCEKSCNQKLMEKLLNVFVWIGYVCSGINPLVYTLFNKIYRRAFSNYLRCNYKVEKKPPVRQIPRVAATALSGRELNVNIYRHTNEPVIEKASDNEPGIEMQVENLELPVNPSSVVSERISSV

D(3) dopamine receptor = D(3) dopamine receptor (Homo sapiens, UniProt P35462); test: Binding affinity for human dopamine receptor D3
[13] = biological target: 5-hydroxytryptamine receptor 7 (Homo sapiens, UniProt P34969); test: Binding affinity for human 5-hydroxytryptamine 7 receptor
[14] = biological target: T1, 5-hydroxytryptamine receptor 1D
[15] = biological target: 5-hydroxytryptamine receptor 2A (Homo sapiens, UniProt P28223); test: Binding affinity for human 5-hydroxytryptamine 2A receptor; how it was run: as §3
[16] = biological target: 5-hydroxytryptamine receptor 2B (Homo sapiens, UniProt P41595); test: Binding affinity for human 5-hydroxytryptamine 2B receptor
[17] = biological target: 5-hydroxytryptamine receptor 1E (Homo sapiens, UniProt P28566); test: Binding affinity for human 5-hydroxytryptamine 1E receptor
[18] = biological target: 5-hydroxytryptamine receptor 4 (Homo sapiens, UniProt Q13639); test: Binding affinity for human 5-hydroxytryptamine 4 receptor
D(2) dopamine receptor = D(2) dopamine receptor (Homo sapiens, UniProt P14416); test: Binding affinity for human dopamine receptor D2
[19] = biological target: T7, 5-hydroxytryptamine receptor 1F (Homo sapiens, UniProt P30939); test: Binding affinity for human 5-hydroxytryptamine 1F receptor
T7 sequence (P30939 whole entry): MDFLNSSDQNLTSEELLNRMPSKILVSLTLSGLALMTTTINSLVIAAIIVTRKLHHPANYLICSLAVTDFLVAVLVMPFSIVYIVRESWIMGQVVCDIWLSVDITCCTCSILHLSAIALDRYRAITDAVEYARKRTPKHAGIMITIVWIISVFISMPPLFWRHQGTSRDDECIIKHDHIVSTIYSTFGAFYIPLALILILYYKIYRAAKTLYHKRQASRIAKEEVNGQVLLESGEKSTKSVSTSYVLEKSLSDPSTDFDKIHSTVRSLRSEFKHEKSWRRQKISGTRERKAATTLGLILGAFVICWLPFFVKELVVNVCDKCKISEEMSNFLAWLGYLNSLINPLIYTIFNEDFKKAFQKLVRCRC

[20] = biological target: T8, Alpha-1B adrenergic receptor (Homo sapiens, UniProt P35368); test: Binding affinity for human alpha-1B adrenergic receptor
T8 sequence (P35368 whole entry): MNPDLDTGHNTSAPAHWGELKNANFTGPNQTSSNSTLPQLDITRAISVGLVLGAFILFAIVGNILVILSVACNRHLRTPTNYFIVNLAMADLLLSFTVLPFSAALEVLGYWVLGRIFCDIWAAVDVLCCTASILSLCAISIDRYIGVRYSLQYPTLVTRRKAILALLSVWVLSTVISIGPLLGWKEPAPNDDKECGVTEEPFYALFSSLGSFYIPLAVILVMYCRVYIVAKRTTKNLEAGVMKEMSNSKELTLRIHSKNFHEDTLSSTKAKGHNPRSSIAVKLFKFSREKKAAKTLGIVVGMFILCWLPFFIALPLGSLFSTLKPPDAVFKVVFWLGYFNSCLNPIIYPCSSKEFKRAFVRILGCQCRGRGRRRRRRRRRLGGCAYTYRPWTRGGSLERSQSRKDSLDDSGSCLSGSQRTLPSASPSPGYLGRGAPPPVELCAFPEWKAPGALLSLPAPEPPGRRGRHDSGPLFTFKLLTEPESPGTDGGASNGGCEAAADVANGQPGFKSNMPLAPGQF

[21] = biological target: T5, 5-hydroxytryptamine receptor 1A (Homo sapiens); test: Intrinsic activity for human 5-hydroxytryptamine 1A receptor in [35S]GTP-gamma-S, assay; format: functional; how it was run: as §2
[22] = biological target: T3, 5-hydroxytryptamine receptor 1B
[23] = biological target: T1, 5-hydroxytryptamine receptor 1D; remark: listed apart in the source
[24] = biological target: T5, 5-hydroxytryptamine receptor 1A (Homo sapiens)

T1 sequence (P28221 whole entry): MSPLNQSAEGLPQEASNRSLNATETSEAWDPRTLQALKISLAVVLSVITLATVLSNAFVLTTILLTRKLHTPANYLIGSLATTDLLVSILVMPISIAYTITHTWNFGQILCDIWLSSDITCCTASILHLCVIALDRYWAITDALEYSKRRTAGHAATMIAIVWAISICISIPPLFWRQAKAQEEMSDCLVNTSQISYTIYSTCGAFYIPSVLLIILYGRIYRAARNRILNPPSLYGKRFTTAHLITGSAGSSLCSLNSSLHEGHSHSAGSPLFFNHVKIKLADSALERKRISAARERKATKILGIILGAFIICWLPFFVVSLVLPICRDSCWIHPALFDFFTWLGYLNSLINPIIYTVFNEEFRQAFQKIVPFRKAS
Sequence of Sodium-dependent serotonin transporter (P31652 whole entry): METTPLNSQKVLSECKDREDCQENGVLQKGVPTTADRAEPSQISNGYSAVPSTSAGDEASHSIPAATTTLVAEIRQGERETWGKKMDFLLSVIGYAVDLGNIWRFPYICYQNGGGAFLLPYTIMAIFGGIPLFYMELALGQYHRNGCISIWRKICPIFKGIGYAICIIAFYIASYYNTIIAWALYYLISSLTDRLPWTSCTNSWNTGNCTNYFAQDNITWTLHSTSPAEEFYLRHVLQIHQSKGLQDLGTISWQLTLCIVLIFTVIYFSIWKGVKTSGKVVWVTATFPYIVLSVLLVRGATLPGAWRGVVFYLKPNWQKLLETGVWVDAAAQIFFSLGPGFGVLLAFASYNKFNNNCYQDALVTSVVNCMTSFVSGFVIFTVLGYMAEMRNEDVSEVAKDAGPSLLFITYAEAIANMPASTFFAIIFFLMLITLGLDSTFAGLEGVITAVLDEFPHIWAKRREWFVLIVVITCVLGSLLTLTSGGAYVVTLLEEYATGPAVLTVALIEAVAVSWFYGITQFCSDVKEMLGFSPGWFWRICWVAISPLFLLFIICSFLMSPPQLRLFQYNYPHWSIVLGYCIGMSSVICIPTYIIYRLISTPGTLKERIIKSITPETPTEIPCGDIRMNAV
T3 sequence (P28222 whole entry): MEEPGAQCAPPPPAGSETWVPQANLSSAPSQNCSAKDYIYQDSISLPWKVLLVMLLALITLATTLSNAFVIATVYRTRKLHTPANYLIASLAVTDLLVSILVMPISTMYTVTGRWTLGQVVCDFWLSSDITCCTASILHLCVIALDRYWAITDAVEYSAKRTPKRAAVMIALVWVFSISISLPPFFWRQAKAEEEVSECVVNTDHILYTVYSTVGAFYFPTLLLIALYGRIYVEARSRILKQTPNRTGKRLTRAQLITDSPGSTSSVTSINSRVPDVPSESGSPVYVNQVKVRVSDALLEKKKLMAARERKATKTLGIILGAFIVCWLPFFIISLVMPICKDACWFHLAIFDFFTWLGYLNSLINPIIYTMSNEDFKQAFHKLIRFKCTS
Sequence of 5-hydroxytryptamine receptor 1E (P28566 whole entry): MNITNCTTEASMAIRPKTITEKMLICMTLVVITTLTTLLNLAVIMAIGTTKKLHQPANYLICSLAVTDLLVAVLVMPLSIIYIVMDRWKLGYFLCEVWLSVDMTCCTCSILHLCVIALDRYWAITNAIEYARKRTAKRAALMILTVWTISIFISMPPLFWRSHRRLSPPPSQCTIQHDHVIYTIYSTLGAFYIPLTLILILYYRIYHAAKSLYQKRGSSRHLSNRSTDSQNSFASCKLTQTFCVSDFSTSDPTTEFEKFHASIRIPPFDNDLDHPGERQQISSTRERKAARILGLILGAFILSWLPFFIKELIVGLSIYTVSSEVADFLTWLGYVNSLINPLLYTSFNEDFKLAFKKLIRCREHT
Sequence of 5-hydroxytryptamine receptor 2B (P41595 whole entry): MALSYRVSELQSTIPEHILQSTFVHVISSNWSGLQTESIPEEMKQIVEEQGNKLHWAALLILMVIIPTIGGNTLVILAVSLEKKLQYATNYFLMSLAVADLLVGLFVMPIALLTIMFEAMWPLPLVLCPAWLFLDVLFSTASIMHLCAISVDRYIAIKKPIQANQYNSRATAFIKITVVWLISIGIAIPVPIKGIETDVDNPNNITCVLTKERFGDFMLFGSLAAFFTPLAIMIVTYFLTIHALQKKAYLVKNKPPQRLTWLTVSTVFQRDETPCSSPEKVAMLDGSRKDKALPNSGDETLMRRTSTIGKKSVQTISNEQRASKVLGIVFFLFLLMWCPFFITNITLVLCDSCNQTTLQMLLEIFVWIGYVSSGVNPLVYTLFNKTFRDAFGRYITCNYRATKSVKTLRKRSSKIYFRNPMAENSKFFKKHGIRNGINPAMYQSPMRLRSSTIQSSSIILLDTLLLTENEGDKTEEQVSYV
Sequence of 5-hydroxytryptamine receptor 2A (P28223 whole entry): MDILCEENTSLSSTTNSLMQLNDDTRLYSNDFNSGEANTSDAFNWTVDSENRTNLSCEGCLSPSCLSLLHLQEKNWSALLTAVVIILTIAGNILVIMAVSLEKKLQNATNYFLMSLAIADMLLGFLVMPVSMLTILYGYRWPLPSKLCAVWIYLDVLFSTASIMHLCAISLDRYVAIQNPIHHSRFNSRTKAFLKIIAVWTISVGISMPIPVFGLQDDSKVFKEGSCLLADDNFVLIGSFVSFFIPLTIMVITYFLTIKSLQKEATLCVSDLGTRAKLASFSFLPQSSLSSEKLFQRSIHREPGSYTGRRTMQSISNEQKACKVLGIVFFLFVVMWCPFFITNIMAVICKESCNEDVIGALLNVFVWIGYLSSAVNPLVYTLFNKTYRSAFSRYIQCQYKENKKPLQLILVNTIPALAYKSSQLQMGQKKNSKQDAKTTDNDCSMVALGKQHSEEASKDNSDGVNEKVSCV
Sequence of 5-hydroxytryptamine receptor 7 (P34969 whole entry): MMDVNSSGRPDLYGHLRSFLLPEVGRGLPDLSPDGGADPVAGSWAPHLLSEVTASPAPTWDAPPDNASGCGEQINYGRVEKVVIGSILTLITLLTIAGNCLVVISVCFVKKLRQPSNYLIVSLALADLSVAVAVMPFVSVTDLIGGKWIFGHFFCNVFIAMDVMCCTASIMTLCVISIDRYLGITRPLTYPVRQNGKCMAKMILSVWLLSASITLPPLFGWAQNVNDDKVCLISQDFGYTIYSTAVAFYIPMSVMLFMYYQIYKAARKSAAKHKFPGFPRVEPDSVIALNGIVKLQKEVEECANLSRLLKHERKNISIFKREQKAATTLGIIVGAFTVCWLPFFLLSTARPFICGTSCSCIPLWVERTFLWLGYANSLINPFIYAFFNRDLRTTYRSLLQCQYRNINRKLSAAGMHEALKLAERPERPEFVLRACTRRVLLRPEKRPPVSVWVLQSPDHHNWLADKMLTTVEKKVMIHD
Sequence of 5-hydroxytryptamine receptor 4 (Q13639 whole entry): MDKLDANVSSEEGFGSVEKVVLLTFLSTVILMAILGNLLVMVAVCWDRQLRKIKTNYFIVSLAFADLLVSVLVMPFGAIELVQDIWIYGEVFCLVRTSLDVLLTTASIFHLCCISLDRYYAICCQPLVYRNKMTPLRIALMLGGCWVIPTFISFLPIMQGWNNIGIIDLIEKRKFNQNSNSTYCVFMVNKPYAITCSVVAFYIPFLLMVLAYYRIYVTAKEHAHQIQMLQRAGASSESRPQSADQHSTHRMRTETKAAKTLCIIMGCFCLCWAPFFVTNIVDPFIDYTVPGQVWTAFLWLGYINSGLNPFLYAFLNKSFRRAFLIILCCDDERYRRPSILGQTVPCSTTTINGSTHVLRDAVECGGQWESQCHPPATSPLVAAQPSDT
Sequence of 5-hydroxytryptamine receptor 6 (P50406 whole entry): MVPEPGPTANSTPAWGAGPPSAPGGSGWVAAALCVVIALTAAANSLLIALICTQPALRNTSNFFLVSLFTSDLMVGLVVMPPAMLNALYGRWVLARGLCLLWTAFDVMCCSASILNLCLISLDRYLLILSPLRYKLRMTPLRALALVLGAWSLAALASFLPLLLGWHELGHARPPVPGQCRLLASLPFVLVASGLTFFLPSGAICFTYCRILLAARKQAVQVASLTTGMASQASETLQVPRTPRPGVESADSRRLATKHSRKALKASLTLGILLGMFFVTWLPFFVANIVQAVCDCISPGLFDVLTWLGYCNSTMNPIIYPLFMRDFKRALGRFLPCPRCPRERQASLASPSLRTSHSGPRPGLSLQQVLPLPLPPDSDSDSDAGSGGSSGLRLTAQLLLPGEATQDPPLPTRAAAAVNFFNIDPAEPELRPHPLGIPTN
Sequence of D(2) dopamine receptor (P14416 whole entry): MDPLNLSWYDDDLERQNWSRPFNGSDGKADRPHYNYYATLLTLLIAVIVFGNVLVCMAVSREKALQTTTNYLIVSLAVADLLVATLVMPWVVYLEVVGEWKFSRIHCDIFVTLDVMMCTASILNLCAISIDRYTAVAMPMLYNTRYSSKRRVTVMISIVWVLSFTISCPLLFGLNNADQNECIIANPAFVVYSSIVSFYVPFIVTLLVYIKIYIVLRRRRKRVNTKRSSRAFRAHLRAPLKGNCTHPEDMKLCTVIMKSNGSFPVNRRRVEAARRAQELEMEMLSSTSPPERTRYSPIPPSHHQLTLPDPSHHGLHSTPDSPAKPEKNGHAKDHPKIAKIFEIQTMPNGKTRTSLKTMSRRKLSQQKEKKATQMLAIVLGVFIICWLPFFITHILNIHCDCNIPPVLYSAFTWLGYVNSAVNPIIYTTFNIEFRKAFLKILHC
Sequence of D(3) dopamine receptor (P35462 whole entry): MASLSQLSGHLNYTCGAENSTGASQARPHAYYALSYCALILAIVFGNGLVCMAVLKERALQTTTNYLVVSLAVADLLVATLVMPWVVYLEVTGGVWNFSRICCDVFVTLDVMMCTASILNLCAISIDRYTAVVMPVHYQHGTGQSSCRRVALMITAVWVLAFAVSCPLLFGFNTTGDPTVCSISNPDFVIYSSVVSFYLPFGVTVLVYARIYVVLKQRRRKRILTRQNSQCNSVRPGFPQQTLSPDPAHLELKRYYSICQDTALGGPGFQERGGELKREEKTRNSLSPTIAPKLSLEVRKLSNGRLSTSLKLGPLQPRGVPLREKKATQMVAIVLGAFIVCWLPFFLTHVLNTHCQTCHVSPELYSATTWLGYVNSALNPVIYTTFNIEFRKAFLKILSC

Structure (SMILES)	Ki [1] [nM]	Ki [2] [nM]	Selectivity [3]	Ki [4] [nM]	Ki [5] [nM]	also measured
Cc1ccc2c(OCCN3CCN(Cc4ccc(O)c([N+](=O)[O-])c4)CC3)cccc2n1	10	794	40	398	1000	
Cc1ccc2c(OCCN3CCN(Cc4ccc5c(c4)NC(=O)CO5)CC3)cccc2n1	10	63.1	10	100	25.1	
COc1ccc(CN2CCN(CCOc3cccc4nc(C)ccc34)CC2)cc1[N+](=O)[O-]	20	398	16	316		
COc1ccc(NC(=O)c2ccc(-c3ccc(-c4noc(C)n4)cc3C)cc2)cc1N1CCN(C)CC1						IA [6]: 0.86; IA [7]: 0.47
Cc1ccc2c(OCCN3CCN(Cc4c(Cl)cccc4Cl)CC3)cccc2n1	> 10000	> 10000		> 10000	1260	
Cc1ccc2c(OCCN3CCN(Cc4cccc5ncncc45)CC3)cccc2n1	2.51	398	126	316		
Cc1ccc2c(OCCN3CCN(Cc4cccc5cccnc45)CC3)cccc2n1	0.794	316	251	200	316	Ki [8]: > 10 µM; Ki (D(4) dopamine receptor): > 10 µM; Ki [9]: 3.16 µM; Ki [10]: 2000 nM; IA [11]: 0; Ki [12]: 3.16 µM; Ki (D(3) dopamine receptor): 1000 nM; Ki [13]: 501 nM; IA [14]: 0; Ki [15]: > 2510 nM; Ki [16]: 1260 nM; IA [7]: 0.3; Ki [17]: > 10 µM; Ki [18]: > 5.01 µM; Ki (D(2) dopamine receptor): 3.16 µM; Ki [19]: 2000 nM; Ki [20]: 1000 nM
CN1CCN(c2cc3c(cc2Cl)CCN3C(=O)Nc2ccc(-c3ccncc3)c3ccccc23)CC1						IA [21]: 0.44
Cc1ccc2c(OCCN3CCN(Cc4cccc5cc[nH]c45)CC3)cccc2n1	3.16	398	126	398	398	IA [6]: 0.5; IA [11]: 0; IA [7]: 0.1
Cc1ccc2c(OCCN3CCC(Cc4ccc5c(c4)NC(=O)CO5)CC3)cccc2n1	1.58					
Cc1ccc2c(OCCN3CCN(Cc4cccc5[nH]cnc45)CC3)cccc2n1	0.251	158	251	63.1	794	IA [6]: 0.5; IA [11]: 0; IA [7]: 0.3
Cc1ccc2c(OCCN3CCN(Cc4ccc5[nH]ccc5c4)CC3)cccc2n1	3.16	1000	50	158		
Cc1ccc2c(OCCN3CCN(Cc4cc(Cl)ccc4Cl)CC3)cccc2n1	3.98	79.4	158	631	1260	
Cc1ccc2c(OCCN3CCN(Cc4ccc(F)c([N+](=O)[O-])c4)CC3)cccc2n1	7.94	501	32	251	316	
Cc1ccc2c(OCCN3CCN(Cc4cccc5ncccc45)CC3)cccc2n1	2.51	398	100	251		
Cc1ccc2c(OCCN3CCN(Cc4ccc(O)c(N)c4)CC3)cccc2n1	1.58	> 1260	158	251		
NCCc1c[nH]c2ccc(O)cc12						IA [22]: 1; IA [23]: 1; IA [24]: 1
Cc1ccc2c(OCCN3CCN(Cc4ccc(Cl)c([N+](=O)[O-])c4)CC3)cccc2n1	5.01	63.1	40	200	200	
Cc1ccc2c(OCCN3CCN(Cc4ccc(C)c([N+](=O)[O-])c4)CC3)cccc2n1	2	39.8	40	79.4	50.1	
Cc1ccc2c(OCCN3CCN(Cc4ccc(Cl)c(Cl)c4)CC3)cccc2n1	2510	> 10000	1	2000	501	
